# Results as given in ChEMBL document CHEMBL1145888, “Prazosin-related compounds. Effect of transforming the piperazinylquinazoline moiety into an aminomethyltetrahydroacridine system on the affinity for alpha1-adrenoreceptors” (J Med Chem, 2003).
# Legend:
# [1] = target: T1, Alpha-1B adrenergic receptor (Rattus norvegicus) (UniProt P15823); experiment: Affinity was evaluated against Alpha-1B adrenoceptor in isolated rat spleen expressed as pKB; type: tissue-based
# T1 sequence (whole entry): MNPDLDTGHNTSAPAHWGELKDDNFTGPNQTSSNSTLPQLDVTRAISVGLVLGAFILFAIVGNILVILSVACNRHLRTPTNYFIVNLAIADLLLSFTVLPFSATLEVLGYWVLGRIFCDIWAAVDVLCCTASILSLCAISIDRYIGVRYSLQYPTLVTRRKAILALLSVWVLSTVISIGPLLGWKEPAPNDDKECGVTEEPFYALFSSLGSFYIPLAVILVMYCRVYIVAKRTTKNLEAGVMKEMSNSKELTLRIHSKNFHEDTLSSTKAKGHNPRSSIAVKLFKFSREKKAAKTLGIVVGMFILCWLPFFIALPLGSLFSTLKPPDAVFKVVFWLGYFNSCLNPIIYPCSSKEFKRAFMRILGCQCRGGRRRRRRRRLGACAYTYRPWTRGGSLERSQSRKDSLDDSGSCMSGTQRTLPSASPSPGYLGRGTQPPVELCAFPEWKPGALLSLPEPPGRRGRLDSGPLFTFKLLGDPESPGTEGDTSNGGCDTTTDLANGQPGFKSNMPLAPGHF
# Outline: (§1)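 Isolated rat tissue; isometric contractions recorded via force transducer, with parallel tissues receiving no antagonist to check for sensitivity drift. A control agonist cumulative concentration-response curve was run, then antagonist equilibrated 30 min before a repeat curve. Responses were taken as % of the control maximum. pKB (±SE) was calculated by van Rossum at one concentration (0.1-10 µM range), each tested 4-5 times.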
# [2] = target: T2, Alpha-1A adrenergic receptor (Homo sapiens, UniProt P35348); experiment: Binding affinity measured in CHO cells expressing human cloned Alpha-1A adrenergic receptor expressed as pKi; type: cell-based
# T2 sequence (P35348 whole entry): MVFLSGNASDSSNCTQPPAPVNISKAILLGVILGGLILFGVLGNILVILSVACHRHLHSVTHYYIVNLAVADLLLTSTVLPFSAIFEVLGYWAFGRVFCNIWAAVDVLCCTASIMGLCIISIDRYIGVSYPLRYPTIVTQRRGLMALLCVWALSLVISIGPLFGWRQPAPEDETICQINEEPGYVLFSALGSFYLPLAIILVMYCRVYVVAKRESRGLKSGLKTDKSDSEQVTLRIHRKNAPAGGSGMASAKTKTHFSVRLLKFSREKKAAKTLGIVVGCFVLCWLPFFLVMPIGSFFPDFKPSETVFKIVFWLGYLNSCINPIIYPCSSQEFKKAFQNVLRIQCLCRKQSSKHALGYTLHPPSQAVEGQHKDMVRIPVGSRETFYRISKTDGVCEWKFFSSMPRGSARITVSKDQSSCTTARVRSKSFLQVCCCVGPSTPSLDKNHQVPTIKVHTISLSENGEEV
# [3] = target: T3, Alpha-1D adrenergic receptor (Homo sapiens, UniProt P25100); experiment: Binding affinity measured in CHO cells expressing human cloned Alpha-1D adrenergic receptor expressed as pKi; type: cell-based
# T3 sequence (P25100 whole entry): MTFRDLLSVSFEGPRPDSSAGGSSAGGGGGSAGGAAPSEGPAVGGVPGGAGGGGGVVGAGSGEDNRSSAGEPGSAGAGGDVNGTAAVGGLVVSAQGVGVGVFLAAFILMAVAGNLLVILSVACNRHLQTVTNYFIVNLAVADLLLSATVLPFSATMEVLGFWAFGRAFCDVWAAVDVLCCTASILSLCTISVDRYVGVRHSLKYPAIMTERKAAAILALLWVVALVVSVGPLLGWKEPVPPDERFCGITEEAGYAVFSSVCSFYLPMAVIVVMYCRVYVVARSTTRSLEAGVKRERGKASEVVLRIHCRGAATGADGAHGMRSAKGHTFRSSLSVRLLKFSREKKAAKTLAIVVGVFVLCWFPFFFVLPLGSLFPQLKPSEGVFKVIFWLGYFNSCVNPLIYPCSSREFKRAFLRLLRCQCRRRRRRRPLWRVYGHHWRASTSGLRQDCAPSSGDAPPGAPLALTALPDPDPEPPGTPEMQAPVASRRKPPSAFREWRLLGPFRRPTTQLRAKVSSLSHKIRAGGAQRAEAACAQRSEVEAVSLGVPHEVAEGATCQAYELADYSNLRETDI
# [4] = target: T4, Alpha-1A adrenergic receptor (Rattus norvegicus) (UniProt P43140); conditions: Vas deferens
# T4 sequence (whole entry): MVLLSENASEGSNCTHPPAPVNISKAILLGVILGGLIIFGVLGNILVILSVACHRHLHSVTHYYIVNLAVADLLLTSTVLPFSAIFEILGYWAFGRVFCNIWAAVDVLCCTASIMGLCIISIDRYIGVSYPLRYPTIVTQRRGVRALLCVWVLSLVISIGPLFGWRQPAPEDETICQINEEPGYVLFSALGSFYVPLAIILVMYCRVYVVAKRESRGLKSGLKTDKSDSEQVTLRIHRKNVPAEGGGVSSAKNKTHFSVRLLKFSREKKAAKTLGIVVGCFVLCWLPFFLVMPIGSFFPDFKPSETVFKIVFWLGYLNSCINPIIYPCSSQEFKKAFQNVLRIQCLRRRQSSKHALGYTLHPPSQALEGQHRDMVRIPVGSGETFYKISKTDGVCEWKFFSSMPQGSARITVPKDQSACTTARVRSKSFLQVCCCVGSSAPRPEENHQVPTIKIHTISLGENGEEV
# [5] = target: T5, Alpha-1D adrenergic receptor (Rattus norvegicus) (UniProt P23944); conditions: Aorta
# T5 sequence (whole entry): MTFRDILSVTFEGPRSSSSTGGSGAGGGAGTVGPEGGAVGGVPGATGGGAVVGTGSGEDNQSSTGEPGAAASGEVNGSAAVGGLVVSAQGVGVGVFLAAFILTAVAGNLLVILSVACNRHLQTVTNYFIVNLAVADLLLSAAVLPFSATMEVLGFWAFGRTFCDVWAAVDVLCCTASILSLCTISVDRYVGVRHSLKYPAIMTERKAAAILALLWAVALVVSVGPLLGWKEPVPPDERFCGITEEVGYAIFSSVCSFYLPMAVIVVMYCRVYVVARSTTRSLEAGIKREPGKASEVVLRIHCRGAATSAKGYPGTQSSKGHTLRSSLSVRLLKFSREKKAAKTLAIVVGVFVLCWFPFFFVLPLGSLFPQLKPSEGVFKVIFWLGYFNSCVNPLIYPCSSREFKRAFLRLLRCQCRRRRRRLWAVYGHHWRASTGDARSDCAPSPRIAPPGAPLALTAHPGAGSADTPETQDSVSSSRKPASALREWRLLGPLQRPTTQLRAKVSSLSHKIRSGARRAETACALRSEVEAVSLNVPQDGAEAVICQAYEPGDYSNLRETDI
# [6] = target: T6, Alpha-1B adrenergic receptor (Homo sapiens, UniProt P35368); experiment: Binding affinity measured in CHO cells expressing human cloned Alpha-1B adrenergic receptor expressed as pKi; type: cell-based
# T6 sequence (P35368 whole entry): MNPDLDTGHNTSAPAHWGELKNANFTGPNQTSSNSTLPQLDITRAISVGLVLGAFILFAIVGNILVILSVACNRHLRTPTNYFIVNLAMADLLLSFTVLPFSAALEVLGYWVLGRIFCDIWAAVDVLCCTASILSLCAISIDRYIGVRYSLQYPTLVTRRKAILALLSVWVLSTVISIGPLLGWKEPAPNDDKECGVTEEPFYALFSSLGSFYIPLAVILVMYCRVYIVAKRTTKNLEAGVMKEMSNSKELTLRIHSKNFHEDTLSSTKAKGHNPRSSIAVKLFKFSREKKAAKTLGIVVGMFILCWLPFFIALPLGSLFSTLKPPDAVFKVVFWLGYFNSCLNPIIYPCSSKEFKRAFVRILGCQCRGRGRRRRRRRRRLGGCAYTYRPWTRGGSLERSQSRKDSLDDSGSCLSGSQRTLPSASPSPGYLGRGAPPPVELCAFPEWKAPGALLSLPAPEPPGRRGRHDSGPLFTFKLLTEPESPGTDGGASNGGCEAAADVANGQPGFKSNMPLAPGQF
# [7] = target: T5, Alpha-1D adrenergic receptor (Rattus norvegicus); experiment: Affinity was evaluated against Alpha-1D adrenergic receptor in isolated rat aorta expressed as pKB; type: tissue-based; outline: as §1
# [8] = target: T1, Alpha-1B adrenergic receptor (Rattus norvegicus); experiment: Affinity was evaluated against Alpha-1B adrenergic receptor in isolated rat spleen expressed as pKB; type: tissue-based; outline: as §1
pKB [1],Ki [2] [µM],Ki [3] [µM],pKB [4],pKB [5],Ki [6] [µM],pKB [7],pKB [8],SMILES
7.2,0.977,0.2,5.7,6.39,0.0398,,,COc1cc2nc3c(c(N)c2cc1OC)CCC(CNCCOc1c(OC)cccc1OC)C3 (configuration not stated)
6.95,2.57,1.15,5.76,6.41,0.295,,,COc1cc2nc3c(c(O)c2cc1OC)CCC(CNC(=O)c1ccco1)C3 (configuration not stated)
6.92,,,6.34,6.94,,,,COc1cc2nc3c(c(N)c2cc1OC)CCCC(CNC(=O)c1ccco1)C3 (configuration not stated)
7.05,1.7,0.389,6.24,,0.219,5.92,,COc1cc2nc3c(c(O)c2cc1OC)CCC(CNCCOc1c(OC)cccc1OC)C3 (configuration not stated)
7.33,0.288,0.0245,6.47,,0.00741,6.85,,COc1cc2nc3c(c(N)c2cc1OC)CCC(CNC(=O)c1ccccc1C(F)(F)F)C3 (configuration not stated)
7.2,0.0851,0.0191,6.08,,0.00891,6.67,,COc1cc2nc3c(c(N)c2cc1OC)CCC(CNC(=O)c1ccc(C(F)(F)F)cc1)C3 (configuration not stated)
,0.0955,0.0158,6.52,7.47,0.0123,,7.3,COc1cc2nc3c(c(N)c2cc1OC)CCC(CNC(=O)c1ccco1)C3 (configuration not stated)
8.2,,,9.48,8.85,,,,COc1cccc(OC)c1OCCNCC1COc2ccccc2O1 (configuration not stated)
6.82,0.158,0.2,6.26,,0.0794,6.11,,COc1cc2nc3c(c(N)c2cc1OC)CC(CNC(=O)c1ccco1)C3 (configuration not stated)
7.19,,,6.67,,,6.63,,COc1cc2nc3c(c(N)c2cc1OC)CCC(CNC(=O)c1ccccc1)C3 (configuration not stated)
7.36,0.0316,0.0251,7.16,,0.0126,7.58,,COc1cc2nc3c(c(N)c2cc1OC)CCC(CNC(=O)c1cccc(C(F)(F)F)c1)C3 (configuration not stated)
